Compound activity: PubChem BioAssay, The Scripps Research Institute Molecular Screening Center
SIAE inh: human SIAE inhibitors, primary screen, biochemical, fluorescence polarization, FP-Rh probe, 1536-well HTS; Sialate O-acetylesterase (Homo sapiens), Q9HAT2; inhibition, % at 9.66 µM; SIAE FP-Rh probe binding; AID 1053197, 2014; hit rate 0.69% among 370,000;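 active = inhibition above a cutoff: mean of compounds within the control limits plus 3 SD of those, cut at about 17% in these data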;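 also: 0% = plate median of compound wells and 100% = probe without SIAE protein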
TCR CD3 inh: inhibitors of human TCR-CD3 interaction, primary screen, biochemical, fluorescence, TAMRA-labeled TCR probe. T-cell receptor (TCR). inhibition, % at 9.4 µM. hit rate 0.37% among 360,000. AID 651800, 2012;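 also: recombinant mutant TCR 2C K166C tagged with TAMRA read by polarization; 0% = receptor in buffer alone and 100% = receptor with positive control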
PRMT1 FP inh: PRMT1 methyltransferase inhibitors, primary screen, biochemical, fluorescence polarization; Protein arginine N-methyltransferase 1 (Homo sapiens), Q99873; recombinant PRMT1, activity-based probe fluorescence polarization; inhibition, % at 2.79 µM; hit rate 1.3% among 370,000; AID 652257, 2013;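 active = inhibition above about 21% made by adding two undisclosed values, limit read from the data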
HTRA1 inh: HTRA1 serine protease inhibitors, primary screen, biochemical, fluorescence polarization, HTS. inhibition, % at 5.96 µM. recombinant HTRA1, FP-rhodamine activity-based probe. hit rate 0.5% among 340,000; in the data active = inhibition above about 36%;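 also: 0% = enzyme with DMSO and 100% = wells lacking enzyme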
Target sequence (Q92743 whole entry, looked up): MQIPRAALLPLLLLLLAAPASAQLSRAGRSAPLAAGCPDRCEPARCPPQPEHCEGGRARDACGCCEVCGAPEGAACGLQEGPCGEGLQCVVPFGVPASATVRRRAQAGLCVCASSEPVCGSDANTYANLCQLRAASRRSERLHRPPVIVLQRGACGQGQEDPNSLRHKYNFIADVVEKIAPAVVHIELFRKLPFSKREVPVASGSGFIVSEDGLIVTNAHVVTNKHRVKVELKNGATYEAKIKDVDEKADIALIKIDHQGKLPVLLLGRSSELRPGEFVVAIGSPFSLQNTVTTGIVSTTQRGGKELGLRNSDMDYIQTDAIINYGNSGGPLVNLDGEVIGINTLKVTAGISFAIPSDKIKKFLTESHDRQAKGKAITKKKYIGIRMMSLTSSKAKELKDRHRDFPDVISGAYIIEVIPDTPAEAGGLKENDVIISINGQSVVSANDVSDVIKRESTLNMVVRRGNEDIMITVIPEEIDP
rCAG binder: binders of r(CAG) RNA repeats, primary screen, biochemical, fluorescence; AID 651821, 2012; r(CAG) RNA repeat, TO-PRO-1 dye displacement fluorescence; inhibition, % at 3 µM; hit rate 1.3% among 370,000;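 active = inhibition above the plate cutoff, the mean of all test compounds on that plate plus 3 SD, cut at about 35% in these data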;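 also: 0% = DMSO alone and 100% = 100 µM mitoxantrone as full dye displacement; higher means more dye released from RNA so lower well fluorescence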
ABHD4 inh: ABHD4 inhibitors, primary screen, biochemical, fluorescence polarization, mouse. (Lyso)-N-acylphosphatidylethanolamine lipase (Mus musculus), Q8VD66. purified mABHD4, FP-Rh probe fluorescence polarization. inhibition, % at 8.92 µM. hit rate 0.54% among 370,000;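 active = inhibition exceeding the mean over every tested compound plus 3 SD, cut at about 30% in these data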;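 also: 0% = plate median of compound wells and 100% = S159A mutant with DMSO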
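Doses – 8.92 µM, single dose · Material – wild-type mouse ABHD4 protein · Replication – single well per compound (singlicate) · Measure – percent inhibition of probe binding, normalized to plate controls · Schedule – 45 min compound pre-incubation plus 60 min probe step, 25 °C · Detection – fluorescence polarization with parallel and perpendicular emission, 525/598 nm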
HTRA1 conf: HTRA1 protease inhibitors, retest, confirmation, biochemical, fluorescence polarization; inhibition, % at 5.96 µM; recombinant HTRA1, FP-rhodamine activity-based probe; shares compounds with HTRA1 inh; AID 540248, 2011; hit rate 66% among 1,600;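 active = mean inhibition over three repeats above a set limit taken from the earlier primary screen, cut at about 37% in these data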;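 also: 0% = HTRA1 with DMSO and 100% = wells lacking HTRA1; inhibitors block probe binding so polarization drops and inhibition rises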
BSA probe FL: compounds interfering with TAMRA-BSA probe, counter-screen for TCR-CD3 interaction inhibitor project, biochemical, fluorescence, TAMRA-labeled BSA. shares compounds with TCR CD3 inh. hit rate 10% among 1,200. TAMRA-labeled BSA probe fluorescence counterscreen. inhibition, % at 9.4 µM; in the data active = inhibition above about 23%;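 also: 0% = buffer low control and 100% = reference high control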
TCR-CD3 conf: TCR-CD3 interaction inhibitors, retest, confirmation, biochemical, fluorescence, TAMRA-labeled TCR probe. shares compounds with TCR CD3 inh. TAMRA-labeled TCR probe fluorescence binding assay. inhibition, % at 9.4 µM. hit rate 48% among 1,200
rCAG bind conf: small molecules binding CAG repeat RNA – biochemical, fluorescence, confirmation | shares compounds with rCAG binder | inhibition, % at 3 µM | r(CAG) RNA repeat, TO-PRO-1 dye displacement fluorescence | hit rate 70% among 4,300;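 active = inhibition above a per-plate cutoff, the mean inhibition of sample wells plus 3 SD, cut at about 35% in these data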;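 also: loss of TO-PRO-1 fluorescence as compound displaces dye from 1x1 AA loop RNA; 0% = DMSO only wells and 100% = 100 µM mitoxantrone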
DNA CAG counter: displacement of TO-PRO-1 from CAG DNA duplex, counter-screen for rCAG RNA repeat binder project, biochemical, fluorescence, TO-PRO-1 dye, d(CAG) DNA oligo. shares compounds with rCAG binder. d(CAG) DNA oligo TO-PRO-1 dye displacement. hit rate 94% among 4,300. inhibition, % at 3 µM. AID 652068, 2013;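 active = inhibition above its plate's cutoff, the mean test-well inhibition plus 3 SD, cut at about 4.8% in these data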;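 also: 0% = DNA dye mix with DMSO and 100% = 100 µM mitoxantrone; hits displace the dye from DNA and so lower well fluorescence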
PRMT1 confirm: PRMT1 methyltransferase inhibitors, confirmation, biochemical, fluorescence polarization, triplicate; recombinant His-PRMT1, activity-based probe fluorescence polarization; shares compounds with PRMT1 FP inh; AID 687036, 2013; inhibition, % at 2.79 µM; hit rate 42% among 3,300;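 active = mean inhibition across replicates above the hit cutoff derived for the earlier primary screen, cut at about 22% in these data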
mABHD4 conf: ABHD4 inhibitors, retest, confirmation, biochemical, fluorescence polarization, mouse | shares compounds with ABHD4 inh | hit rate 55% among 1,800 | inhibition, % at 8.92 µM | purified mABHD4, FP-Rh probe fluorescence polarization | AID 720658, 2013;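 active = mean inhibition across replicates above the hit cutoff set in the primary screen, cut at about 30% in these data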;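 also: 0% = wild-type ABHD4 with DMSO and 100% = catalytically dead S159A mutant with DMSO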
An asterisk follows results filed as active. Hits are enriched below; roughly 3.5% of the tested compounds scored in any of these assays. Rule as the data show it, unless noted: active = inhibition above about 19%; inactive = the rest.

`CC1=C(O)C(=O)C=C2C1=CC=C1C2(C)CCC2(C)C3CC(C)(C(=O)O)CCC3(C)CCC12C` (stereo unspecified) gave SIAE inh 12.8, TCR CD3 inh 2.0, PRMT1 FP inh 34.7*, HTRA1 inh 48.2*, rCAG binder 50.1*, ABHD4 inh 49.4*, HTRA1 conf 44.5*, rCAG bind conf 41.1*, DNA CAG counter 9.5*, PRMT1 confirm 49.8* and mABHD4 conf 48.4*.
CC1(C)OC(c2ccccc2)=C/C(=C/C=C2C(=O)NC(=S)NC2=O)O1 was read as SIAE inh -212.1, TCR CD3 inh -117.4, PRMT1 FP inh 2.1, rCAG binder -28.2 and ABHD4 inh -160.2.
Screening O=C1C=C(N2CC2)c2ccccc2C1=O returned SIAE inh 16.6, TCR CD3 inh 16.9, PRMT1 FP inh 17.1, HTRA1 inh 50.7*, rCAG binder 32.3, ABHD4 inh 66.5*, HTRA1 conf 31.0 and mABHD4 conf 30.0*.
COC(=O)C1=C(c2c(C)noc2C)C[C@@H]2CC[C@H]1N2C(=O)NCCOc1ccc(OC)cc1 was read as SIAE inh 4.0, TCR CD3 inh -0.9, PRMT1 FP inh 3.1, HTRA1 inh -0.3, rCAG binder -3.9 and ABHD4 inh -18.7.
C[C@]12CCC3C(CC[C@H]4C[C@H](O)CC[C@]34C)C1C[C@@H](CCCCl)[C@@H]2O (stereo partly specified) was read as SIAE inh 1.0, TCR CD3 inh 2.0, PRMT1 FP inh 2.2, rCAG binder 0.8 and ABHD4 inh 6.8.
`O=C(N/N=C1/CN2CCC1CC2)c1cc2ccccc2cc1O` gave SIAE inh 17.2*, TCR CD3 inh 9.2, PRMT1 FP inh 1.7, HTRA1 inh 54.9*, rCAG binder 48.6*, ABHD4 inh 38.7*, HTRA1 conf 11.9, rCAG bind conf 6.7, DNA CAG counter 2.2 and mABHD4 conf 18.6.
`CCC1(c2ccccc2)C(=O)N(C)C(=O)N(C)C1=O` gave SIAE inh 2.6, TCR CD3 inh -10.5, PRMT1 FP inh 0.9, HTRA1 inh -3.9, rCAG binder -2.4 and ABHD4 inh 2.6.
`C[n+]1c(-c2ccccc2)c2cc(N)ccc2c2ccc(N)cc21` gave SIAE inh 49.4*, TCR CD3 inh 116.4*, PRMT1 FP inh 66.0*, HTRA1 inh 96.6*, rCAG binder 41.4*, ABHD4 inh 75.1*, HTRA1 conf 123.2*, BSA probe FL 160.1*, TCR-CD3 conf 130.2*, rCAG bind conf 49.2*, DNA CAG counter 62.7* and mABHD4 conf 111.0*.
Screening C=CCn1c(O)c(C=Nc2ccc(N(CC)CC)cc2)c(=O)[nH]c1=O returned SIAE inh 14.4, TCR CD3 inh 16.0, PRMT1 FP inh 22.4*, HTRA1 inh 36.2*, rCAG binder 12.3, ABHD4 inh 56.7*, HTRA1 conf 3.5 and mABHD4 conf 2.8.
Cc1ccc(CN2CCSc3ccc(C(=O)N4CCC5(CC4)OCCO5)cc32)cc1 was read as SIAE inh 3.5, TCR CD3 inh -3.0, PRMT1 FP inh 0.6, HTRA1 inh 2.1, rCAG binder 1.7 and ABHD4 inh 1.5.
Screening O=S(=O)(c1ccc2ccccc2c1)N1Cc2cc(Br)ccc2-n2nncc2C1 returned SIAE inh 1.2, TCR CD3 inh -6.2, PRMT1 FP inh -0.4, rCAG binder -0.1 and ABHD4 inh 3.2.
For CN(C)[C@@H]1C(=O)C(C(N)=O)=C(O)[C@@]2(O)C(=O)C3=C(O)c4c(O)ccc(Cl)c4[C@@](C)(O)C3C[C@@H]12 (stereo partly specified) the results were SIAE inh 11.1, TCR CD3 inh 11.8, PRMT1 FP inh 27.0*, HTRA1 inh 39.9*, rCAG binder 32.6, ABHD4 inh 60.2*, HTRA1 conf 17.5, PRMT1 confirm 8.0 and mABHD4 conf 25.4.
`CC(Cc1ccc(O)cc1)NCC(O)c1ccc(O)c(O)c1` (stereo unspecified) gave SIAE inh 9.1, TCR CD3 inh 7.5, PRMT1 FP inh 25.2*, HTRA1 inh 53.6*, rCAG binder 29.9, ABHD4 inh 53.0*, HTRA1 conf 53.2*, PRMT1 confirm 10.6 and mABHD4 conf 60.1*.
Cc1cccc(N2C(=O)NC(=O)/C(=C/c3cc4c(cc3[N+](=O)[O-])OCO4)C2=O)c1 was read as SIAE inh 10.6, TCR CD3 inh 3.2, PRMT1 FP inh 28.3*, HTRA1 inh 40.8*, rCAG binder 20.7, ABHD4 inh 39.2*, HTRA1 conf 3.2, PRMT1 confirm 55.2* and mABHD4 conf 13.0.
O=c1[nH]c(=O)n(C2CCCCCC2)c(O)c1C=NCc1cccnc1 was read as SIAE inh -1.8, TCR CD3 inh -5.2, PRMT1 FP inh 2.4, HTRA1 inh -1.9, rCAG binder -2.9 and ABHD4 inh -2.5.
